{"source": "ChEMBL document CHEMBL4842317", "about": "“Discovery of novel 3-hydroxyandrosta-5,7-Diene-17-Carboxylic acid derivatives as anti-inflammatory bowel diseases (IBD) agents” (Eur J Med Chem, 2021)", "key": {"[1]": {"test_system": "RAW264.7", "assay": "Antiinflammatory activity against mouse RAW264.7 cells assessed as decrease in LPS-induced NF-kappB mRNA expression at 20 uM in presence of LPS by qRT-PCR analysis", "type": "functional, cell-based", "method_in_brief": "(§1)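 RAW 264.7 cells are grown 12 h in six-well plates, then exposed to LPS (100 ng/ml) plus compound for 8 h. Reverse transcription is followed by SYBR Green qPCR with GAPDH as internal control. Relative expression is calculated by 2^-ΔΔCT versus the untreated control. Mean + SD from three independent experiments.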"}, "[2]": {"test_system": "Mus musculus", "assay": "Antiinflammatory activity against DSS-induced colitis C57BL/6 mouse assessed as decrease in p-IkB alpha level in colon at 50 mg/kg, ip administered for 7 days by western blot analysis", "type": "functional, organism-based", "details": "time 7.0 day", "method_in_brief": "(§2)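 Male C57BL/6 mice, 6 weeks old, 5 per group, given 3.5% DSS solution plus daily intraperitoneal drug (100 μL, in saline/castor oil/ethanol/DMSO 70:10:15:5) for 7 days. Colons collected after sacrifice. IL-1β is normalised per milligram of colonic protein. p-IκB-α and p-p65 in colonic protein are measured by Western blot. Bars give mean + SD.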"}, "[3]": {"test_system": "RAW264.7", "assay": "Antiinflammatory activity against mouse RAW264.7 cells assessed as inhibition of LPS-induced iNOS mRNA expression at 20 uM incubated for 8 hrs in presence of LPS by qRT-PCR analysis", "type": "functional, cell-based", "method_in_brief": "as §1"}, "[4]": {"test_system": "Mus musculus", "assay": "Antiinflammatory activity against DSS-induced colitis C57BL/6 mouse model assessed as attenuation of colon length shortening at 50 mg/kg, ip administered for 7 days", "type": "functional, organism-based", "details": "time 7.0 day", "method_in_brief": "(§3)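 Male C57BL/6 mice, 6 weeks old, 5 per group, given 3.5% DSS in drinking solution with intraperitoneal drug in saline/castor oil/ethanol/DMSO (70:10:15:5) daily for 7 days. Colons are photographed after sacrifice by cervical dislocation for gross assessment.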"}, "[5]": {"test_system": "RAW264.7", "assay": "Antiinflammatory activity against mouse RAW264.7 cells assessed as inhibition of LPS-induced IL-6 production measured after 24 hrs in presence of LPS by ELISA", "type": "functional, cell-based", "details": "dose 0.31-20 µM", "method_in_brief": "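RAW 264.7 cells are seeded at 2 × 10^5 per well, grown 12 h, and given 100 ng/mL LPS with compound at 0.31 to 20 μM for 24 h. Supernatant IL-1β and IL-6 are quantified by ELISA. Mean + SD, n = 3.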"}, "[6]": {"test_system": "RAW264.7", "assay": "Antiinflammatory activity against mouse RAW264.7 cells assessed as decrease in LPS-induced NF-kappB mRNA expression in presence of LPS by qRT-PCR analysis", "type": "functional, cell-based", "details": "dose 0.31-20 µM", "method_in_brief": "as §1"}, "[7]": {"test_system": "Mus musculus", "assay": "Antiinflammatory activity against DSS-induced colitis C57BL/6 mouse assessed as decrease in p-p65 level in colon at 50 mg/kg, ip administered for 7 days by western blot analysis", "type": "functional, organism-based", "details": "time 7.0 day", "method_in_brief": "as §2"}, "[8]": {"test_system": "Mus musculus", "assay": "Antiinflammatory activity against DSS-induced colitis C57BL/6 mouse model assessed as attenuation of colon length shortening at 25 mg/kg, ip administered for 7 days", "type": "functional, organism-based", "details": "time 7.0 day", "method_in_brief": "as §3"}, "[9]": {"test_system": "RAW264.7", "assay": "Inhibition of PI3K/Akt signaling in mouse RAW264.7 cells assessed as inhibition of LPS-induced Akt phosphorylation by measuring increase in Akt level at 1.25 uM in presence of LPS by western blot analysis", "type": "cell-based", "method_in_brief": "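Lysates of LPS-stimulated RAW 264.7 cells (20–30 μg protein) are run on 10% SDS-PAGE, blotted, blocked with 5% milk, probed overnight at 4 °C (1:5,000), then detected with HRP secondary and ECL. Actin, GAPDH or H3 (nuclear fraction) serve as loading controls, with densitometry ratios. Blots are representative of three independent experiments; mean + SD (n = 3).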"}, "[10]": {"test_system": "RAW264.7", "assay": "Antiinflammatory activity against mouse RAW264.7 cells assessed as inhibition of LPS-induced COX2 mRNA expression at 20 uM incubated for 8 hrs in presence of LPS by qRT-PCR analysis", "type": "functional, cell-based", "method_in_brief": "as §1"}, "[11]": {"test_system": "RAW264.7", "assay": "Antiinflammatory activity against mouse RAW264.7 cells assessed as inhibition of LPS-induced NO production measured after 24 hrs by Griess assay", "type": "functional, cell-based", "details": "RAW264.7, 24 h", "method_in_brief": "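RAW 264.7 cells (1 × 10^5 cells/mL) are cultured 24 h, stimulated with LPS (100 ng/mL final), and treated with compounds from 100 μM downward for 24 h in DMEM with 10% FBS. Medium nitrite is measured by Griess reaction (sulfanilamide, naphthylethylenediamine, phosphoric acid, 10 min, room temperature, dark). Mean + SD from three independent experiments.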"}, "[12]": {"test_system": "Mus musculus", "assay": "Antiinflammatory activity against DSS-induced colitis C57BL/6 mouse assessed as decrease in p-p65 level in colon at 25 mg/kg, ip administered for 7 days by western blot analysis", "type": "functional, organism-based", "details": "time 7.0 day", "method_in_brief": "as §2"}, "[13]": {"test_system": "RAW264.7", "assay": "Antiinflammatory activity against mouse RAW264.7 cells assessed as decrease in LPS-induced IL-6 mRNA expression at 20 uM in presence of LPS by qRT-PCR analysis", "type": "functional, cell-based", "method_in_brief": "as §1"}, "[14]": {"test_system": "RAW264.7", "assay": "Antiinflammatory activity against mouse RAW264.7 cells assessed as inhibition of LPS-induced iNOS mRNA expression incubated for 8 hrs in presence of LPS by qRT-PCR analysis", "type": "functional, cell-based", "details": "dose 0.31-20 µM", "method_in_brief": "as §1"}, "[15]": {"test_system": "RAW264.7", "assay": "Cytotoxicity against mouse RAW264.7 cells assessed as reduction in cell viability at 3 to 100 uM incubated for 24 hrs in presence of LPS by MTT assay", "type": "cell-based", "details": "raw264.7, 24 h, dose 3-100 µM", "method_in_brief": "(§4)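 RAW 264.7 cells are seeded at 1.0 × 10^4 per well and incubated overnight. Compounds are added at concentrations from 100 μM downward, with or without LPS (100 ng/mL), for 24 h. MTT (0.5 mg/mL) is added for 4 h and the formazan is dissolved in DMSO for the read-out.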"}, "[16]": {"test_system": "RAW264.7", "assay": "Cytotoxicity against mouse RAW264.7 cells assessed as reduction in cell viability at 3 to 100 uM incubated for 24 hrs by MTT assay", "type": "cell-based", "details": "raw264.7, 24 h, dose 3-100 µM", "method_in_brief": "as §4"}, "[17]": {"test_system": "Mus musculus", "assay": "Antiinflammatory activity against DSS-induced colitis C57BL/6 mouse model assessed as dispersed CD86-positive cells in colon at 25 to 100 mg/kg, ip administered for 7 days by hematoxylin and eosin staining based microscopic analysis", "type": "functional, organism-based", "details": "dose 25-100 mg/kg, time 7.0 day", "method_in_brief": "(§5)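 DSS colitis (3.5% DSS, male C57BL/6 mice, n=5 per group) with 7-day intraperitoneal dosing in saline/castor oil/ethanol/DMSO vehicle. Colons are fixed in formalin, paraffin-embedded and stained with H&E (viewed at 200X). Separately, sections undergo CD86 immunohistochemistry (citrate antigen retrieval, 3% H2O2 block, 1:200 primary and HRP secondary, hematoxylin counterstain) viewed at 400X.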"}, "[18]": {"test_system": "RAW264.7", "assay": "Antiinflammatory activity against mouse RAW264.7 cells assessed as decrease in LPS-induced TNF-alpha mRNA expression at 20 uM in presence of LPS by qRT-PCR analysis", "type": "functional, cell-based", "method_in_brief": "as §1"}, "[19]": {"test_system": "Mus musculus", "assay": "Antiinflammatory activity against DSS-induced colitis C57BL/6 mouse assessed as decrease in IL-1beta level in colon at 25 mg/kg, ip administered for 7 days", "type": "functional, organism-based", "details": "time 7.0 day", "method_in_brief": "as §2"}, "[20]": {"test_system": "Mus musculus", "assay": "Antiinflammatory activity against DSS-induced colitis C57BL/6 mouse model assessed as colon with intact structure with few inflammatory cells at 50 to 100 mg/kg, ip administered for 7 days by hematoxylin and eosin staining based microscopic analysis", "type": "functional, organism-based", "details": "dose 50-100 mg/kg, time 7.0 day", "method_in_brief": "as §5"}, "[21]": {"test_system": "Mus musculus", "assay": "Antiinflammatory activity against DSS-induced colitis C57BL/6 mouse model assessed as reduction in scores of stool consistency and bleeding at 25 to 100 mg/kg, ip administered for 7 days by immunohistochemistry analysis", "type": "functional, organism-based", "details": "dose 25-100 mg/kg, time 7.0 day"}}, "note": "Activity calls are given as the source filed them. The calls are words filed in the database; no cut-off is given here."}
{"smiles": "C[C@]12CC[C@H]3[C@@H](CC=C4C[C@@H](O)CC[C@@]43C)[C@@H]1CC[C@@H]2C(=O)n1ccnc1", "values": [{"measurement": "Activity", "setting": "[1]", "value": "Active"}, {"measurement": "Activity", "setting": "[2]", "value": "Active"}, {"measurement": "Activity", "setting": "[3]", "value": "Active"}, {"measurement": "Activity", "setting": "[4]", "value": "Active"}, {"measurement": "Activity", "setting": "[5]", "value": "Dose-Dependent Effect"}, {"measurement": "Activity", "setting": "[6]", "value": "Dose-Dependent Effect"}, {"measurement": "Activity", "setting": "[7]", "value": "Active"}, {"measurement": "Activity", "setting": "[8]", "value": "Active"}, {"measurement": "inhibition", "setting": "[9]", "value": "Active"}, {"measurement": "Activity", "setting": "[10]", "value": "Active"}, {"measurement": "IC50", "setting": "[11]", "value": 6.67, "unit": "µM"}, {"measurement": "Activity", "setting": "[12]", "value": "Active"}, {"measurement": "Activity", "setting": "[13]", "value": "Active"}, {"measurement": "Activity", "setting": "[14]", "value": "Dose-Dependent Effect"}, {"measurement": "Activity", "setting": "[15]", "value": "Non-Toxic"}, {"measurement": "Activity", "setting": "[16]", "value": "Non-Toxic"}, {"measurement": "Activity", "setting": "[17]", "value": "Active"}, {"measurement": "Activity", "setting": "[18]", "value": "inactive"}, {"measurement": "Activity", "setting": "[19]", "value": "Active"}, {"measurement": "Activity", "setting": "[20]", "value": "Active"}, {"measurement": "Activity", "setting": "[21]", "value": "Active"}]}
